Reference: the RNAGym collection of RNA variant scans (doi:10.1038/s41586-018-0170-7)

B1: tRNA (parent)
chain: GUUCCGUUGGCGUAAUGGUAACGCGUCUCCCUCCUAAGGAGAAGACUGCGGGUUCGAGUCCCGUACGGAACG

Variants of: B1
Assay: yeast fitness, log relative to wild type (ln ratio); higher = fitter; tRNA-Arg(CCU), competitive growth, 37 C, 1 M NaCl
Outline: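 For each genotype, fitness is defined as the natural log of its generation number over the wild type's. The tRNA-Arg(CCU) variant library was on a HIS3 centromeric plasmid in BY4742 with the chromosomal gene removed, and pools were first grown 4 generations in SC-HIS at 30 °C and then ~6.5 generations (~26.5 h) in SC-HIS 1M NaCl at 37 °C. Generations were calculated from OD-scaled log2 output/input frequency, weighted by inverse variance across replicates, using counts from 125 bp paired-end Illumina sequencing.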

First: AUUCCGUUGGCGUAAUGGUAACGCGUCUCCCUCCUAAGGAGACGACUGCGGGUUCGAGUCCCGUAUGGAACG [G1A A43C C66U]
Second: GGUCCAUUGGCGUAAUGGUAACGCGUCUCCCUCCUAAGGAGAAGACUGCGGGUUCGAGUCCCGUAUGGGGCG [U2G G6A C66U A69G A70G]
The “yeast fitness (ln)” value of the first is higher: -0.172 for the first, -0.448 for the second.

Going from AGUCCGUUGGCGUAAUGGUAACGCGUUUCCCUCCUAAGGAGACGACUGCGGGUUCGAGUCCCGUACGGAUCG [G1A U2G C27U A43C A70U] to GUUCCUUUGGCGUAAUGGUAACGCGUUUCCCUCCUAAGGAGAAGAUUGCGGGUUCGAGUCCCGUAUGGAACG [G6U C27U C46U C66U], the “yeast fitness (ln)” value falls from -0.154 to -0.209.

Compared with GGUCCUUUGGCGUAAUGGUAACGCGUUUCCCUCCUAAGGAGAAGACUGCGGGUUCGAGUCCCGUAUGGAAUG [U2G G6U C27U C66U C71U], ACUCCAUUGGCGUAAUGGUAACGCGUCUCCCUCCUAAGGAGAAGACUGCGGGUUCGAGUCCCGUAUGGGUCG [G1A U2C G6A C66U A69G A70U] is higher in “yeast fitness (ln)” value: -0.31 for the first, -0.0166 for the second.

Compared with GUUCCGUUGGCGUAAUGGUAACGCGUCUCCCUCCUAAGGAGAAGAUUGCGGGUUCGAGUCCCGUAAGGGGUG [C46U C66A A69G A70G C71U], AUUCCGUUGGCGUAAUGGUAACGCGUUUCCCUCCUAAGGAGAAGAUUGCGGGUUCGAGUCCCGUAUGGGGUG [G1A C27U C46U C66U A69G A70G C71U] is lower in “yeast fitness (ln)” value: -0.0571 for the first, -0.255 for the second.

Going from GUUCCAUUGGCGUAAUGGUAACGCGUUUCCCUCCUAAGGAGAAGAUUGCGGGUUCGAGUCCCGUACGGGGUG [G6A C27U C46U A69G A70G C71U] to ACUCCGUUGGCGUAAUGGUAACGCGUUUCCCUCCUAAGGAGACGACUGCGGGUUCGAGUCCCGUACGGGAUG [G1A U2C C27U A43C A69G C71U], the “yeast fitness (ln)” value rises from -0.219 to -0.173.

First: GUUCCAUUGGCGUAAUGGUAACGCGUUUCCCUCCUAAGGAGAAGAUUGCGGGUUCGAGUCCCGUAAGGAAUG [G6A C27U C46U C66A C71U]
Second: GCUCCUUUGGCGUAAUGGUAACGCGUCUCCCUCCUAAGGAGACGACUGCGGGUUCGAGUCCCGUACGGGUUG [U2C G6U A43C A69G A70U C71U]
The “yeast fitness (ln)” value of the first is higher: -0.148 for the first, -0.4 for the second.

Compared with GUUCCAUUGGCGUAAUGGUAACGCGUCUCCCUCCUAAGGAGAAGACUGCGGGUUCGAGUCCCGUACGGGGUG [G6A A69G A70G C71U], AGUCCUUUGGCGUAAUGGUAACGCGUCUCCCUCCUAAGGAGACGACUGCGGGUUCGAGUCCCGUAUGGGUCG [G1A U2G G6U A43C C66U A69G A70U] is higher in “yeast fitness (ln)” value: -0.263 for the first, -0.255 for the second.

First: ACUCCGUUGGCGUAAUGGUAACGCGUUUCCCUCCUAAGGAGAAGACUGCGGGUUCGAGUCCCGUACGGAAUG [G1A U2C C27U C71U]
Second: GCUCCUUUGGCGUAAUGGUAACGCGUUUCCCUCCUAAGGAGACGACUGCGGGUUCGAGUCCCGUACGGGUUG [U2C G6U C27U A43C A69G A70U C71U]
The “yeast fitness (ln)” value of the first is higher: -0.238 for the first, -0.513 for the second.

First: GUUCCAUUGGCGUAAUGGUAACGCGUUUCCCUCCUAAGGAGACGACUGCGGGUUCGAGUCCCGUACGGAGCG [G6A C27U A43C A70G]
Second: GCUCCUUUGGCGUAAUGGUAACGCGUCUCCCUCCUAAGGAGAAGACUGCGGGUUCGAGUCCCGUACGGAGCG [U2C G6U A70G]
The “yeast fitness (ln)” value of the first is lower: -0.213 for the first, -0.0391 for the second.

Compared with AUUCCGUUGGCGUAAUGGUAACGCGUUUCCCUCCUAAGGAGACGACUGCGGGUUCGAGUCCCGUAAGGAUCG [G1A C27U A43C C66A A70U], GUUCCGUUGGCGUAAUGGUAACGCGUCUCCCUCCUAAGGAGAAGAUUGCGGGUUCGAGUCCCGUAAGGGAUG [C46U C66A A69G C71U] is higher in “yeast fitness (ln)” value: -0.136 for the first, -0.0675 for the second.

First: GGUCCUUUGGCGUAAUGGUAACGCGUUUCCCUCCUAAGGAGAAGAUUGCGGGUUCGAGUCCCGUAAGGAAUG [U2G G6U C27U C46U C66A C71U]
Second: GGUCCUUUGGCGUAAUGGUAACGCGUCUCCCUCCUAAGGAGAAGAUUGCGGGUUCGAGUCCCGUAUGGAACG [U2G G6U C46U C66U]
The “yeast fitness (ln)” value of the first is lower: -0.147 for the first, -0.131 for the second.

Compared with AGUCCAUUGGCGUAAUGGUAACGCGUCUCCCUCCUAAGGAGACGAUUGCGGGUUCGAGUCCCGUACGGGGCG [G1A U2G G6A A43C C46U A69G A70G], GCUCCAUUGGCGUAAUGGUAACGCGUCUCCCUCCUAAGGAGACGACUGCGGGUUCGAGUCCCGUACGGGUUG [U2C G6A A43C A69G A70U C71U] is higher in “yeast fitness (ln)” value: -0.292 for the first, -0.279 for the second.

Compared with AUUCCUUUGGCGUAAUGGUAACGCGUCUCCCUCCUAAGGAGACGACUGCGGGUUCGAGUCCCGUACGGGUCG [G1A G6U A43C A69G A70U], GGUCCAUUGGCGUAAUGGUAACGCGUCUCCCUCCUAAGGAGAAGAUUGCGGGUUCGAGUCCCGUACGGGUCG [U2G G6A C46U A69G A70U] is higher in “yeast fitness (ln)” value: -0.326 for the first, -0.21 for the second.

Going from GUUCCGUUGGCGUAAUGGUAACGCGUCUCCCUCCUAAGGAGAAGACUGCGGGUUCGAGUCCCGUAUGGGAUG [C66U A69G C71U] to ACUCCUUUGGCGUAAUGGUAACGCGUUUCCCUCCUAAGGAGACGAUUGCGGGUUCGAGUCCCGUACGGAGUG [G1A U2C G6U C27U A43C C46U A70G C71U], the “yeast fitness (ln)” value falls from -0.166 to -0.198.

Compared with GCUCCGUUGGCGUAAUGGUAACGCGUCUCCCUCCUAAGGAGAAGAUUGCGGGUUCGAGUCCCGUACGGGACG [U2C C46U A69G], GGUCCUUUGGCGUAAUGGUAACGCGUCUCCCUCCUAAGGAGACGACUGCGGGUUCGAGUCCCGUACGGGAUG [U2G G6U A43C A69G C71U] is lower in “yeast fitness (ln)” value: -0.0478 for the first, -0.402 for the second.

Compared with AGUCCAUUGGCGUAAUGGUAACGCGUCUCCCUCCUAAGGAGAAGACUGCGGGUUCGAGUCCCGUACGGGUUG [G1A U2G G6A A69G A70U C71U], GCUCCGUUGGCGUAAUGGUAACGCGUUUCCCUCCUAAGGAGACGAUUGCGGGUUCGAGUCCCGUAUGGAUUG [U2C C27U A43C C46U C66U A70U C71U] is higher in “yeast fitness (ln)” value: -0.331 for the first, -0.324 for the second.

Compared with AUUCCGUUGGCGUAAUGGUAACGCGUCUCCCUCCUAAGGAGAAGAUUGCGGGUUCGAGUCCCGUAAGGGGCG [G1A C46U C66A A69G A70G], ACUCCUUUGGCGUAAUGGUAACGCGUCUCCCUCCUAAGGAGACGAUUGCGGGUUCGAGUCCCGUAUGGAGUG [G1A U2C G6U A43C C46U C66U A70G C71U] is lower in “yeast fitness (ln)” value: -0.183 for the first, -0.267 for the second.

Going from GCUCCUUUGGCGUAAUGGUAACGCGUUUCCCUCCUAAGGAGACGACUGCGGGUUCGAGUCCCGUACGGAGCG [U2C G6U C27U A43C A70G] to GUUCCGUUGGCGUAAUGGUAACGCGUCUCCCUCCUAAGGAGACGAUUGCGGGUUCGAGUCCCGUACGGAGCG [A43C C46U A70G], the “yeast fitness (ln)” value rises from -0.18 to -0.00498.

For GUUCCUUUGGCGUAAUGGUAACGCGUUUCCCUCCUAAGGAGACGAUUGCGGGUUCGAGUCCCGUACGGAUCG [G6U C27U A43C C46U A70U], the “yeast fitness (ln)” value was -0.206.
